Source: PubChem
Rows were chosen to be rich in hits. Some 5.9% of all compounds tested hit in one or more screens of this group.
Pf Dd2 inh = P. falciparum Dd2 growth inhibitors, primary screen, SYBR Green fluorescence, single dose replicates | 72 h; stronger effect = lower value | activity change, % at 10 µM | actives 2.3% (n = 94,000) | AID 1159554, 2015; in the data active = activity change below about -80%; inconclusive = no clear call, values can overlap the other calls
T cruzi growth-1 = T. cruzi intracellular proliferation inhibitors, primary screen, cell-based, beta-gal Tulahuen parasites, NIH3T3 host, luminescence; T. cruzi beta-gal in NIH3T3, GalScreen luminescence, 90 h; inhibition, % at 8.34 µM; actives 5.9% (n = 77,000);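 active = mean inhibition above about 93%, with at least 55% of replicates each passing it, limit read from the data, passing the limit was not always enough; inconclusive = only one of those two conditions holds; inactive = neither condition holds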
IDH1 mut inh = inhibitors of IDH1 R132H reductase, primary screen, biochemical, plate reader, single point; Isocitrate dehydrogenase [NADP] cytoplasmic (Homo sapiens), O75874; inhibition, % at 10 µM; diaphorase/resazurin fluorescence, 60 min; actives 0.18% (n = 70,000); in the data active = inhibition above about 34%; inconclusive = no clear call, values can overlap the other calls; inactive = below about 11%;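 also: 0% = DMSO and 100% = no enzyme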
GASC1 inh = inhibitors of GASC-1 (KDM4C) histone demethylase, primary screen, biochemical, single concentration HTS; actives 0.15% (n = 96,000); GST-KDM4C 2-372, H3K9me3 peptide, LANCE TR-FRET; Lysine-specific demethylase 4C (Homo sapiens), Q9H3R0; inhibition, % at 12.5 µM;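 active = mean replicate inhibition above about 25%, with at least 55% of replicates also reaching it, limit read from the data, passing the limit was not always enough; inconclusive = only one of those two conditions met; inactive = neither condition met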
Target sequence (Q9H3R0 2-372 limits assumed): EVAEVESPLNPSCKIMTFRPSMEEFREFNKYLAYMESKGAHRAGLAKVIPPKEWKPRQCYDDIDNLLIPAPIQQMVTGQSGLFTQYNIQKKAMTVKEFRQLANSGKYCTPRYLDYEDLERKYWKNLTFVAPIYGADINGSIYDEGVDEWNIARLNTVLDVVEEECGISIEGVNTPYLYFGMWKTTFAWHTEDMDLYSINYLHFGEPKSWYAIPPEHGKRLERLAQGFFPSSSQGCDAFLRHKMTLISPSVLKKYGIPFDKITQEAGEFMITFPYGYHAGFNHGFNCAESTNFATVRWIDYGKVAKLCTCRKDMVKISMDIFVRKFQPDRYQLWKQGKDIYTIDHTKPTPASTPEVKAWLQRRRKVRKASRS
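Material: GST-tagged GASC-1 (JMJD2C) catalytic fragment, aa 2-372 / Quantity: enzyme final amount 10 nM / Medium: HEPES buffer, pH 7.5, plus ascorbate / Doses: one test concentration per compound / Incubation: 30 min reaction, 60 min detection, RT / Measured by: LANCE TR-FRET / Read-out: inhibition from TR-FRET ratio decrease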
T cruzi growth-2 = T. cruzi intracellular proliferation inhibitors, confirmation, cell-based, NIH3T3 host, beta-gal parasite, luminescence, cherry-pick. shares compounds with T cruzi growth-1. T. cruzi beta-gal in NIH3T3, GalScreen luminescence, 90 h. inhibition, % at 8.35 µM. actives 72% (n = 5,600);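 active = mean replicate inhibition above about 95% and at least 55% of replicates individually reaching it, limit read from the data; inconclusive = only one of the two criteria is met; inactive = neither criterion is met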
T cruzi growth-3 = inhibitors of intracellular T. cruzi replication, confirmation, NIH3T3 host cells, beta-gal parasites, cherry-pick, set 2; shares compounds with T cruzi growth-1; T. cruzi beta-gal in NIH3T3, GalScreen luminescence, 90 h; inhibition, % at 2.09 µM; actives 21% (n = 5,600); AID 651740, 2012;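 active = mean inhibition above about 95%, with at least 55% of replicates also reaching it, limit read from the data; inconclusive = meets just one of the two conditions; inactive = meets neither condition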;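 also: plate controls were neutral control median for no effect and positive control median for full effect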
NIH3T3 tox = cytotoxicity in mouse NIH/3T3 fibroblasts, confirmation, cytotoxicity control for T. cruzi proliferation inhibitor project, cell-based, cherry-pick, single point; shares compounds with T cruzi growth-1; NIH/3T3 viability, CellTiter-Glo ATP luminescence, 90 h; cytotoxicity (signal decrease), % at 8.35 µM; actives 14% (n = 5,600);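 active = mean signal decrease across replicates above about 35% based on untreated-well scatter, with enough replicates individually passing, limit read from the data; inconclusive = no rule stated though some were filed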;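 also: 0% = median of neutral control wells and 100% = median of positive control wells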
NIH3T3 tox 2 = NIH/3T3 fibroblast cytotoxicity, confirmation, cytotoxicity control, cell-based, cherry-pick, single point, set 2 | shares compounds with T cruzi growth-1 | NIH/3T3 viability, CellTiter-Glo ATP luminescence, 90 h | inhibition, % at 24.9 µM | actives 56% (n = 5,600) | AID 651744, 2012;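 active = mean loss of cell viability signal at or above a set limit, and enough replicates individually reaching it; inconclusive = meets only the mean limit or only the replicate share; inactive = meets neither condition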;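 also: 0% = median of neutral control wells and 100% = median of positive control wells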
An asterisk follows results filed as active; ! = not confirmed by another sample.

`O=C(Nc1ccccc1F)N1CCCCN2[C@H](C1)[C@H](c1ccc(C3=CCCC3)cc1)[C@@H]2CO` gave Pf Dd2 inh 7, T cruzi growth-1 37 and GASC1 inh 0.
For CN(C)c1ccc2c(c1)[C@@H]1C[C@@H](CC(=O)N3CCc4ccccc4C3)O[C@@H](CO)[C@@H]1O2 the results were Pf Dd2 inh -86*, T cruzi growth-1 135*, IDH1 mut inh -1, GASC1 inh 10, T cruzi growth-2 25, T cruzi growth-3 22, NIH3T3 tox -3 and NIH3T3 tox 2 11.
`COc1ccc(-c2nnn(CC(=O)Nc3ccc(OC)cc3OC)n2)cc1` gave IDH1 mut inh 9.
COc1cc(-n2nnnc2SCC(=O)Nc2cccc(Cl)c2Cl)c(OC)cc1Cl was read as IDH1 mut inh 1.
For CNC[C@@H]1Oc2cc(C#CCC3CCCC3)ccc2S(=O)(=O)N([C@@H](C)CO)C[C@H]1C the results were Pf Dd2 inh -61, T cruzi growth-1 inconclusive, IDH1 mut inh 0, GASC1 inh 1, T cruzi growth-2 101*, T cruzi growth-3 60, NIH3T3 tox inconclusive and NIH3T3 tox 2 105*.
Screening O=C(C[C@@H]1CC[C@@H]2[C@H](COC[C@@H](O)CN2Cc2cccc(C(F)(F)F)c2)O1)NCc1ccc(Cl)cc1 returned Pf Dd2 inh -56, T cruzi growth-1 155*, GASC1 inh 1, T cruzi growth-2 81, T cruzi growth-3 -4, NIH3T3 tox 21 and NIH3T3 tox 2 inconclusive.
Screening COc1cccc(C#Cc2ccc3c(c2)O[C@H](CN(C)S(=O)(=O)c2ccccc2F)[C@H](C)CN([C@@H](C)CO)S3(=O)=O)c1 returned Pf Dd2 inh -62, T cruzi growth-1 125*, IDH1 mut inh 0, GASC1 inh -5, T cruzi growth-2 109*, T cruzi growth-3 104*, NIH3T3 tox -9 and NIH3T3 tox 2 12.
COc1ccc(S(=O)(=O)N(C)C[C@H]2OCCCC[C@H](C)Oc3ccc(NC(=O)NC4CCCCC4)cc3C(=O)N([C@H](C)CO)C[C@@H]2C)cc1 was read as Pf Dd2 inh -64, T cruzi growth-1 104*, IDH1 mut inh -1, GASC1 inh 0, T cruzi growth-2 112*, T cruzi growth-3 7, NIH3T3 tox 0 and NIH3T3 tox 2 2.
Screening COc1ccc(NC(=O)Nc2ccc3c(c2)C(=O)N([C@H](C)CO)C[C@@H](C)[C@H](CN(C)C(=O)Nc2ccc(F)cc2)OCCCC[C@@H](C)O3)cc1 returned Pf Dd2 inh -27, T cruzi growth-1 112*, GASC1 inh -1, T cruzi growth-2 98*, T cruzi growth-3 104*, NIH3T3 tox -6 and NIH3T3 tox 2 -10.
CNC[C@H]1Oc2cc(C#Cc3ccccn3)ccc2S(=O)(=O)N([C@@H](C)CO)C[C@@H]1C was read as Pf Dd2 inh -41, T cruzi growth-1 101*, IDH1 mut inh 11, GASC1 inh -1, T cruzi growth-2 111*, T cruzi growth-3 93, NIH3T3 tox 4 and NIH3T3 tox 2 4.
`C[C@@H]1CN([C@@H](C)CO)C(=O)c2cc(/C=C/c3ccccc3)cnc2O[C@@H]1CN(C)Cc1ccncc1` gave Pf Dd2 inh -26, T cruzi growth-1 68, IDH1 mut inh 0 and GASC1 inh -2.
Screening O=C(C[C@@H]1CC[C@@H](NS(=O)(=O)c2ccc(F)cc2)[C@H](CO)O1)N1CCc2ccccc2C1 returned Pf Dd2 inh 14, T cruzi growth-1 104*, IDH1 mut inh 0, GASC1 inh 0, T cruzi growth-2 0, T cruzi growth-3 9, NIH3T3 tox -15 and NIH3T3 tox 2 7.
Cc1ccc(-n2c(SCC(=O)Nc3ccc(C)c(Cl)c3)nnc2-c2ccccc2O)c(C)c1 was read as IDH1 mut inh 0.
`Cc1nc(-c2ccccc2)sc1C(=O)C1C(=O)C(=O)N(CCN2CCOCC2)C1c1ccccc1F` (stereo not given) gave IDH1 mut inh 0.
C[C@@H]1CN([C@H](C)CO)S(=O)(=O)c2ccc(C#CC3CCCC3)cc2O[C@H]1CN(C)C(=O)Cc1ccccc1 was read as Pf Dd2 inh inconclusive, T cruzi growth-1 113*, IDH1 mut inh -5, GASC1 inh 1, T cruzi growth-2 106*, T cruzi growth-3 68, NIH3T3 tox 3 and NIH3T3 tox 2 105*.
`C[C@H](CO)N1C[C@H](C)[C@H](CN(C)Cc2ccccc2)Oc2ncc(/C=C/c3ccccc3)cc2C1=O` gave Pf Dd2 inh -70, T cruzi growth-1 120*!, IDH1 mut inh 0, GASC1 inh 0, T cruzi growth-2 117*, T cruzi growth-3 91, NIH3T3 tox 37* and NIH3T3 tox 2 102*.
Cc1ccc(S(=O)(=O)N(C)C[C@@H]2Oc3cc(C#Cc4ccncc4)ccc3S(=O)(=O)N([C@H](C)CO)C[C@@H]2C)cc1 was read as Pf Dd2 inh -70, T cruzi growth-1 62, IDH1 mut inh -1 and GASC1 inh -15.
For C[C@@H]1CN([C@H](C)CO)S(=O)(=O)c2ccc(C#CCN(C)C)cc2O[C@H]1CN(C)Cc1ccncc1 the results were Pf Dd2 inh -36, T cruzi growth-1 101*, IDH1 mut inh 2, GASC1 inh 5, T cruzi growth-2 107*, T cruzi growth-3 105*, NIH3T3 tox 45* and NIH3T3 tox 2 58*.
Cc1ccc(-n2c(SCC(=O)Nc3c(F)cc(F)cc3Br)nc3ccccc3c2=O)cc1 was read as IDH1 mut inh 0.
Screening Cc1ccccc1S(=O)(=O)N1CCCCN2[C@H](CO)[C@H](c3ccc(-c4cncnc4)cc3)[C@@H]2C1 returned Pf Dd2 inh 0, T cruzi growth-1 112*, GASC1 inh 5, T cruzi growth-2 101*, T cruzi growth-3 -1, NIH3T3 tox 5 and NIH3T3 tox 2 2.
